# Experiments:
# [1] = biological target: T1, Prostaglandin E2 receptor EP3 subtype (Homo sapiens, UniProt P43115); assay: Binding affinity to EP3 receptor in presence of HSA
# T1 sequence (P43115 whole entry): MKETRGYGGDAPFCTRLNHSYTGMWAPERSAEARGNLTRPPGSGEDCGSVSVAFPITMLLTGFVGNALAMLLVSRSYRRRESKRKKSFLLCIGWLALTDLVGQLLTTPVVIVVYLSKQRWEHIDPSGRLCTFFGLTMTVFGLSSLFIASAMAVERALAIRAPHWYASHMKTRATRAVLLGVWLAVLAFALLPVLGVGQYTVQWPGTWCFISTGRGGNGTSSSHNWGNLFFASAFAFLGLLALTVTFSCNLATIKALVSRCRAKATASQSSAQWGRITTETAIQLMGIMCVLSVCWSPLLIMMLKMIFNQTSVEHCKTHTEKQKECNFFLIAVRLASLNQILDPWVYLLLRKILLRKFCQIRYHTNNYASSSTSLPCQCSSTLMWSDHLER
# [2] = biological target: Prostaglandin E2 receptor EP2 subtype (Homo sapiens, UniProt P43116); assay: Binding affinity to EP2 receptor
# [3] = biological target: T1, Prostaglandin E2 receptor EP3 subtype; assay: Binding affinity to EP3 receptor
# [4] = biological target: T2, Prostaglandin E2 receptor EP1 subtype (Homo sapiens, UniProt P34995); assay: Binding affinity to EP1 receptor
# T2 sequence (P34995 whole entry): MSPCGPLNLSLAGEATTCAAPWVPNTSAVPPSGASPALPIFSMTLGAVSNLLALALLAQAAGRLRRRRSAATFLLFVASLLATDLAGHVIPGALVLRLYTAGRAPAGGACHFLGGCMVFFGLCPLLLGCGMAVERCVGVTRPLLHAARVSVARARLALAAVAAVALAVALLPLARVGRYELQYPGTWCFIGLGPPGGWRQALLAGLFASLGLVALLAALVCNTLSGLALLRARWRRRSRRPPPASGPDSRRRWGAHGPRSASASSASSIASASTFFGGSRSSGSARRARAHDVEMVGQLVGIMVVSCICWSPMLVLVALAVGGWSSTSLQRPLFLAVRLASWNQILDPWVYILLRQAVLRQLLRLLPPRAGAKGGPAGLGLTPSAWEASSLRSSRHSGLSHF
# [5] = biological target: Prostaglandin E2 receptor EP4 subtype (Homo sapiens, UniProt P35408); assay: Binding affinity to EP4 receptor
# [6] = Half life in Sprague-Dawley rat at 10 mg/kg, po and 5 mg/kg, iv; format: ADME, organism-based; conditions: in vivo
# [7] = Clearance in Sprague-Dawley rat at 10 mg/kg, po and 5 mg/kg, iv; format: ADME, organism-based; conditions: in vivo
# [8] = Bioavailability in Sprague-Dawley rat at 10 mg/kg, po and 5 mg/kg, iv; format: ADME, organism-based; conditions: in vivo
# [9] = tested on: Rattus norvegicus; assay: Effect on carrageenan-induced paw hyperalgesia in po dosed rat; format: functional
# [10] = biological target: T3, Thromboxane A2 receptor (Homo sapiens, UniProt P21731); assay: Binding affinity to TP receptor
# T3 sequence (P21731 whole entry): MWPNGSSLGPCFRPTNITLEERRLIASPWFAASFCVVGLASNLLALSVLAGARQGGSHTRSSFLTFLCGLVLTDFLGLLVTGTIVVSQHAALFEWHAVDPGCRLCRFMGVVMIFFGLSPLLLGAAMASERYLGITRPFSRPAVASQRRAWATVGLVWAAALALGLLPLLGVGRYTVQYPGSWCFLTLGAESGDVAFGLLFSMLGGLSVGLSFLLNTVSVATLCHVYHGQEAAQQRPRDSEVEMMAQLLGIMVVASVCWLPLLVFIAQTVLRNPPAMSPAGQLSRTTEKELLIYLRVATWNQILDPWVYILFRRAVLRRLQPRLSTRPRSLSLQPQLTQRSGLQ
# [11] = tested on: Rattus norvegicus; assay: Concentration in carrageenan-induced hyperalgesic rat at 10 mg/kg, po, 1 hr postdose; format: functional
# How it was run: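 Young 100 g rats from the hyperalgesia model given 10 mg/kg po in 0.5% methocel as sodium salts; plasma concentration measured 1 h post-dosing, at the time hyperalgesia was assessed.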
# [12] = biological target: Prostacyclin receptor (Homo sapiens, UniProt P43119); assay: Binding affinity to IP receptor
# [13] = biological target: T4, Prostaglandin D2 receptor (Homo sapiens, UniProt Q13258); assay: Binding affinity to DP receptor
# T4 sequence (Q13258 whole entry): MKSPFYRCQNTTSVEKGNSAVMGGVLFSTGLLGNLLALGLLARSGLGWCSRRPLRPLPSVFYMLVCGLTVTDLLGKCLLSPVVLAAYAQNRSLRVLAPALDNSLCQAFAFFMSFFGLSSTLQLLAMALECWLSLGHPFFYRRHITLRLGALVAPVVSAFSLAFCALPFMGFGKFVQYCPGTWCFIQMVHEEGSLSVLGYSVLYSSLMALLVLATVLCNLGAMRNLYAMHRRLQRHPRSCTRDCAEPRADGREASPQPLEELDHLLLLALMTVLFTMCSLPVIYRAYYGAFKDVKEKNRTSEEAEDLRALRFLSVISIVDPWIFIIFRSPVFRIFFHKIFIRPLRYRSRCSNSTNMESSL
# [14] = biological target: Prostaglandin F2-alpha receptor (Homo sapiens, UniProt P43088); assay: Binding affinity to FP receptor
# [15] = Stability in rat hepatocytes after 3 hrs; format: ADME, cell-based, Hepatocyte; conditions: read-out: Stability
# How it was run: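 Incubation with rat hepatocytes for 3 h; percentage of parent compound recovered intact.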
# [16] = Cmax in Sprague-Dawley rat at 10 mg/kg, po and 5 mg/kg, iv after 30 mins; format: ADME, organism-based; conditions: in vivo
# [17] = tested on: Rattus norvegicus; assay: Antiinflammatory activity against carrageenan-induced paw edema in po dosed rat; format: functional
# [18] = Metabolism in human hepatocytes; format: ADME, cell-based, Hepatocyte; conditions: read-out: Activity
# [19] = biological target: T5, Prostaglandin E2 receptor EP3 subtype (Homo sapiens) (UniProt P43115); assay: Antagonistic activity at EP3 receptor assessed as inhibition of cAMP production in HEK EBNA cells; format: functional, cell-based; conditions: HEK293-EBNA, filed as antagonist
# T5 sequence (whole entry): T1 sequence (P43115 whole entry)
# Prostaglandin F2-alpha receptor, sequence (P43088 whole entry): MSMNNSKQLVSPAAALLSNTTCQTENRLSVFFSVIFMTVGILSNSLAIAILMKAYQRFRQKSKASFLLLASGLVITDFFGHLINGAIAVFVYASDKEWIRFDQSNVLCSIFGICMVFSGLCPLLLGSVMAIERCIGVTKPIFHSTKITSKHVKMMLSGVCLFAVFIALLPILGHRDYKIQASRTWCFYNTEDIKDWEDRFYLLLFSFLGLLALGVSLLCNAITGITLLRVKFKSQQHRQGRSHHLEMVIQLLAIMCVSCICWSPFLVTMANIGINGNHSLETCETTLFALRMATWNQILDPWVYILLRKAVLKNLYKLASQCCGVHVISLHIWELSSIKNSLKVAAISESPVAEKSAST
# Prostaglandin E2 receptor EP2 subtype, sequence (P43116 whole entry): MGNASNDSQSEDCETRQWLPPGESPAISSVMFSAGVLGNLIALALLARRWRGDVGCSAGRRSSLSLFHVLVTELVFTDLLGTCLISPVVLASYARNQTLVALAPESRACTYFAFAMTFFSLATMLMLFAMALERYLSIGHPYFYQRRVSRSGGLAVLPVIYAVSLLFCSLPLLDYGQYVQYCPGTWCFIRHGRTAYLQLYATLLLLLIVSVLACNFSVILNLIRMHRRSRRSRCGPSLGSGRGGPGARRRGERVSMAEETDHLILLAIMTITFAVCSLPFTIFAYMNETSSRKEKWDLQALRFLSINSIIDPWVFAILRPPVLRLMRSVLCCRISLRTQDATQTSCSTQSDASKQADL
# Prostacyclin receptor, sequence (P43119 whole entry): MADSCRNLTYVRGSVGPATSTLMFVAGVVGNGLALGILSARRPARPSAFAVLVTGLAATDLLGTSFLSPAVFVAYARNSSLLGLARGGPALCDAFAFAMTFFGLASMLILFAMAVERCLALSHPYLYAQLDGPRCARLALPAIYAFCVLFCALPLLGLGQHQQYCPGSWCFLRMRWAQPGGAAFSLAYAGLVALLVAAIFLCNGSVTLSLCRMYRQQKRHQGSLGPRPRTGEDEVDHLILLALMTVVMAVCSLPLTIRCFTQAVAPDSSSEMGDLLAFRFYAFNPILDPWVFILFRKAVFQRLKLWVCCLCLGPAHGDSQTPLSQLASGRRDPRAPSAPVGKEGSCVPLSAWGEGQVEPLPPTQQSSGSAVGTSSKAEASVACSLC
# Prostaglandin E2 receptor EP4 subtype, sequence (P35408 whole entry): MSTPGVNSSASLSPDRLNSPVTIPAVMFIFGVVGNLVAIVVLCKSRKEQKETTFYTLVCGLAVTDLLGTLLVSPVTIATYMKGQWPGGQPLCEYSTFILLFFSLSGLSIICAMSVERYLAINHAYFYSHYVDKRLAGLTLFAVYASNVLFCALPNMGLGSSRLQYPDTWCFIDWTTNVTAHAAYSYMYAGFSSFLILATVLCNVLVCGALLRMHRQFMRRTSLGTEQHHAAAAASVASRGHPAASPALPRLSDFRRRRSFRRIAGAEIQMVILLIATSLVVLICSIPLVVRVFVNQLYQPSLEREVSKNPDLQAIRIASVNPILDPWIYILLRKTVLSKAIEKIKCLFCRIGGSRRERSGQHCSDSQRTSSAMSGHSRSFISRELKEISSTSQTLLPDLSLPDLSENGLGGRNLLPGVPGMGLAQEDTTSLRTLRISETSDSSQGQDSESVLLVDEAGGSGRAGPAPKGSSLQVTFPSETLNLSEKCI
Ki [1],Ki [2],Ki [3],Ki [4],Ki [5],half-life [6],clearance [7],bioavailability [8],Ki [10],Ki [12],Ki [13],Ki [14],remaining at 3 h [15],Cmax [16],metabolised [18],Kb [19],SMILES,ED50 [9],Activity [11],ED50 [17]
,6.5 µM (antagonist),0.0024 µM (antagonist),2.6 µM (antagonist),1 µM (antagonist),,,,,,,,,,,,COc1ccc(C/C=C/c2ccccc2/C=C/C(=O)NS(=O)(=O)c2cccs2)cc1,,,
,8.7 µM (antagonist),0.0016 µM (antagonist),1.5 µM (antagonist),0.84 µM (antagonist),,,,,,,,,,,,COc1cc(/C=C/Cc2ccccc2/C=C/C(=O)NS(=O)(=O)c2cccs2)ccc1OCc1ccccc1,,,
,8 µM (antagonist),0.005 µM (antagonist),8.5 µM (antagonist),1.5 µM (antagonist),,,,,,,,,,,,O=C(/C=C/c1ccccc1/C=C/Cc1ccccc1)NS(=O)(=O)c1cccs1,,,

# Continued, compound first:
SMILES,Ki [1],Ki [2],Ki [3],Ki [4],Ki [5],half-life [6],clearance [7],bioavailability [8],Ki [10],Ki [12],Ki [13],Ki [14],remaining at 3 h [15],Cmax [16],metabolised [18],Kb [19],ED50 [9],Activity [11],ED50 [17]
O=C(/C=C/c1ccccc1Cc1ccc2cc(OCc3ccccc3)ccc2c1)NS(=O)(=O)c1cccs1,0.0024 µM (antagonist),8 µM (antagonist),0.0006 µM (antagonist),3.2 µM (antagonist),1.1 µM (antagonist),,,,,,,,,,,,,,
O=C(/C=C/c1ccccc1Cc1ccc2ccccc2c1)NS(=O)(=O)c1cccs1,,8.6 µM (antagonist),,9.6 µM (antagonist),1.3 µM (antagonist),3 h,12 mL/min,144%,> 0.5 µM,> 0.5 µM,> 0.5 µM,> 0.5 µM,43%,21 µM,45%,,6.2 mg/kg,5 µM,1.2 mg/kg
Cc1ccc(OCc2ccccc2)c(CCCc2ccccc2CCC(=O)NS(=O)(=O)c2cccs2)c1,,1.6 µM (antagonist),0.056 µM (antagonist),6.7 µM (antagonist),1 µM (antagonist),,,,,,,,,,,,,,
Cc1ccc(OCc2ccccc2)c(C/C=C/c2ccccc2/C=C/C(=O)O)c1,,0.86 µM (antagonist),0.009 µM (antagonist),19 µM,2 µM (antagonist),2 h,10 mL/min,97%,> 0.5 µM,> 0.5 µM,> 0.5 µM,> 0.5 µM,8%,22 µM,,0.032 µM,20 mg/kg,0.24 µM,0.9 mg/kg
Cc1ccc(OCc2c(Cl)cccc2Cl)c(/C=C/Cc2ccccc2/C=C/C(=O)O)c1,,5.4 µM (antagonist),0.003 µM (antagonist),6.7 µM (antagonist),0.62 µM (antagonist),2 h,16 mL/min,74%,> 0.5 µM,> 0.5 µM,> 0.5 µM,> 0.5 µM,,25 µM,,0.0058 µM,5.8 mg/kg,2.5 µM,5.1 mg/kg
COc1ccc(/C=C/Cc2ccccc2/C=C/C(=O)O)cc1,,2.5 µM (antagonist),0.068 µM (antagonist),> 100 µM,6.2 µM (antagonist),,,,,,,,,,,,,,
COc1ccc(Br)cc1S(=O)(=O)NC(=O)/C=C/c1ccccc1Cc1ccc2cc(OCc3ccccc3)ccc2c1,0.0007 µM (antagonist),> 100 µM,0.0009 µM (antagonist),> 100 µM,8 µM (antagonist),,,,> 0.5 µM,> 0.5 µM,> 0.5 µM,> 0.5 µM,,,,0.0007 µM,> 30 mg/kg,8 µM,

# Source: ChEMBL document CHEMBL1139690, “Comparison between two classes of selective EP(3) antagonists and their biological activities” (Bioorg Med Chem Lett, 2006)
